Test results as given in ChEMBL document CHEMBL3098014 (Bioorg Med Chem, 2014).
pKi: −log10 of the molar value.

Assays:
Transporter = Transporter (Rattus norvegicus, UniProt Q63380); test: Displacement of [3H]-dopamine from rat cerebral cortex NET after 7 mins; type: tissue-based
[1] = biological target: Sodium-dependent serotonin transporter (Rattus norvegicus, UniProt P31652); test: Displacement of [3H]5-HT from rat cerebral cortex SERT after 10 mins; type: tissue-based
Outline: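 Rat cerebral cortex tissue. Inhibition of [3H]5-HT (27.9 Ci/mmol) uptake, accumulation measured over 10 min. Drug stocks included an added 0.01% (w/v) BSA. Five or more triplicate concentrations bracketing the IC50, converted to Ki by Cheng-Prusoff. Mean ± SEM from three to eight independent experiments.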

[2] = biological target: Sodium-dependent dopamine transporter (Rattus norvegicus, UniProt P23977); test: Displacement of [3H]-dopamine from rat striatum DAT after 5 mins
Sodium-dependent dopamine transporter, sequence (P23977 whole entry): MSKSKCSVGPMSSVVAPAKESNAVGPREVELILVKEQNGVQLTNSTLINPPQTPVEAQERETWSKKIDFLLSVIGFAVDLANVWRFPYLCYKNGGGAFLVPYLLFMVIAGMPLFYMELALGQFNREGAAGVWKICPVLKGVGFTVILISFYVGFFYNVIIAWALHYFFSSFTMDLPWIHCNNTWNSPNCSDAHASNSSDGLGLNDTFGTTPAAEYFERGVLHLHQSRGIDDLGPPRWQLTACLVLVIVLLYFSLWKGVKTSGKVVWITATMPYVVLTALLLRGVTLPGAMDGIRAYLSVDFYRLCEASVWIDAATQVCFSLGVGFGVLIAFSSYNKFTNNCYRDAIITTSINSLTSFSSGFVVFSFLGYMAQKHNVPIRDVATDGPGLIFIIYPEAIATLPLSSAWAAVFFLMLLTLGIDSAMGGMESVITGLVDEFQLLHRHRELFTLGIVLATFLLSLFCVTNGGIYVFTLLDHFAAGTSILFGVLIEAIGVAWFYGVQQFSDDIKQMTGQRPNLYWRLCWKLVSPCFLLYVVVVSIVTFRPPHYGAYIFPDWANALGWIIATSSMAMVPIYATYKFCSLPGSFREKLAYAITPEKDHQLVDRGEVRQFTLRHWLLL
Outline: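 Uptake inhibition in rat striatal tissue: [3H]dopamine (45.0 Ci/mmol) accumulation measured over 5 min. Drug stocks contained an extra 0.01% (w/v) BSA. At least five concentrations, each in triplicate, spaced evenly around the IC50. IC50 converted to Ki via Cheng-Prusoff. Average ± SEM of three to eight independent experiments.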

Transporter, sequence (Q63380 whole entry): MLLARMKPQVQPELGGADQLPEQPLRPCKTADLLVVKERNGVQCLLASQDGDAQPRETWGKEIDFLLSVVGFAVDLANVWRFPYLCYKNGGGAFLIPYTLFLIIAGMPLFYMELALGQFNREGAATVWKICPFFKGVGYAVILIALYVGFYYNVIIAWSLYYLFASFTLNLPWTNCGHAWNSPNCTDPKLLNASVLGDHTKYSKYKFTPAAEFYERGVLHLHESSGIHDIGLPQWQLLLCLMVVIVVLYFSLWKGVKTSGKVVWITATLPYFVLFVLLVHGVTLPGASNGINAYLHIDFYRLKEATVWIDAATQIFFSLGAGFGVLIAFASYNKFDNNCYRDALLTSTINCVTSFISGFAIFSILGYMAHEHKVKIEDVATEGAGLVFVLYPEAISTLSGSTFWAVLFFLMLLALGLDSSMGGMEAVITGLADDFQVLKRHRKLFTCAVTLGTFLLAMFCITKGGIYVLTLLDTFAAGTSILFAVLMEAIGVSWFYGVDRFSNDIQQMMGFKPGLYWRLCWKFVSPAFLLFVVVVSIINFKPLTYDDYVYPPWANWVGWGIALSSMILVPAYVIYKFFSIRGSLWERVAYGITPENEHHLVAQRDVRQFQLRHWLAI
Sodium-dependent serotonin transporter, sequence (P31652 whole entry): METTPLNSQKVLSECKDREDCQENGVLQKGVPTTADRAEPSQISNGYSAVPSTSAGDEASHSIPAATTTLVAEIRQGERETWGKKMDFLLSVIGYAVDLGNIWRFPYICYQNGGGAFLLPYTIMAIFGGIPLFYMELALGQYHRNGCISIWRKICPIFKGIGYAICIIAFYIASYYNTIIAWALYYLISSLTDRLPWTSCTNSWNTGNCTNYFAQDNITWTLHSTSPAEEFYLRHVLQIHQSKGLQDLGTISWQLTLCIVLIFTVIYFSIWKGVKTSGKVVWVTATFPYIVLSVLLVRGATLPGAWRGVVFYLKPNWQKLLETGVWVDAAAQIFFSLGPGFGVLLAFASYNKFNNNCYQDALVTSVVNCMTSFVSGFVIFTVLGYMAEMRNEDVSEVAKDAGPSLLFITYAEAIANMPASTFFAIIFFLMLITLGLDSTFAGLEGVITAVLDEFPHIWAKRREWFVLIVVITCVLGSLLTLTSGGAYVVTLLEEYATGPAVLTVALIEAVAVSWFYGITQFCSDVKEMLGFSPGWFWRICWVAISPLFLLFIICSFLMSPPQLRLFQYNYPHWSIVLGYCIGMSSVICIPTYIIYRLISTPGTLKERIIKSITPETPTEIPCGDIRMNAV

Row | pKi (Transporter) | pKi [1] | pKi [2] | SMILES
1 | 6.78 | 6.82 | 6.59 | Oc1ccc(CCN[C@@H]2CO[C@H](C(c3ccccc3)c3ccccc3)C2)cc1
2 | 6.70 | 6.45 | 6.58 | COc1ccc(CCN[C@@H]2CO[C@H](C(c3ccccc3)c3ccccc3)C2)cc1
3 | 6.71 | 5.87 | 6.23 | Fc1ccc(CCN[C@@H]2CO[C@H](C(c3ccccc3)c3ccccc3)C2)cc1
4 | 6.37 | 5.69 | 6.19 | c1ccc(CCN[C@@H]2CO[C@H](C(c3ccccc3)c3ccccc3)C2)cc1
5 | 6.01 | 6.39 | 5.43 | Oc1ccc(CN[C@H]2CO[C@H](C(c3ccccc3)c3ccccc3)C2)cc1
6 | 6.13 | 6.07 | 6.34 | c1ccc(CCN[C@H]2CO[C@H](C(c3ccccc3)c3ccccc3)C2)cc1

Further lines, the compound ahead of its results:

Row | SMILES | pKi (Transporter) | pKi [1] | pKi [2]
7 | Nc1ccc(CN[C@H]2CC[C@@H](C(c3ccccc3)c3ccccc3)OC2)cc1 | 7.90 | – | –
8 | Oc1ccc(CN[C@H]2CC[C@@H](Cc3ccccc3)OC2)cc1 | 6.62 | 5.60 | –
9 | Oc1ccc(CN[C@@H]2CO[C@H](C(c3ccccc3)c3ccccc3)C2)cc1 | 5.82 | 5.94 | 6.03
10 | Oc1ccc(CN[C@@H]2CO[C@H](C(c3ccc(F)cc3)c3ccc(F)cc3)C[C@H]2O)cc1 | 8.38 | 7.23 | 7.42
11 | Fc1ccc(C(c2ccc(F)cc2)[C@@H]2CC[C@H](NCc3ccc4c(c3)CCO4)CO2)cc1 | 8.21 | 8.52 | 7.95
12 | Nc1ccc(CN[C@H]2CC[C@@H](C(c3ccc(F)cc3)c3ccc(F)cc3)OC2)cc1 | 8.08 | 7.16 | 7.49
13 | Oc1ccc(CN[C@H]2CC[C@@H](CC(c3ccccc3)c3ccccc3)OC2)cc1 | 6.74 | 6.46 | 6.61
14 | Oc1ccc(CN[C@H]2CC[C@@H](CCC(c3ccccc3)c3ccccc3)OC2)cc1 | 7.42 | 6.33 | 7.34
